Reference: ChEMBL document CHEMBL3046382, “Synthesis and insecticidal activities and SAR studies of novel benzoheterocyclic diacylhydrazine derivatives” (2009)
In brackets after ≈: the same amount, converted by molar mass.

What was measured:
Format in all cases: functional
Mythimna separata [1] = test: Stomach toxicity in fourth-instar Mythimna separata (Oriental armyworm) larvae in compound treated corn leaves assessed as mortality at 2.5 mg/kg measured after 4 days; conditions: 96 h
Mythimna separata [2] = test: Stomach toxicity in fourth-instar Mythimna separata (Oriental armyworm) larvae in compound treated corn leaves assessed as mortality at 25 mg/kg measured after 4 days; conditions: 96 h
Spodoptera exigua [3] = test: Contact toxicity in fourth-instar Spodoptera exigua assessed as mortality by topical application measured after 72 hr; conditions: read-out: LD50 (the source's name)
Method in brief: (§1)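 Topical application to fourth-instar larvae: 1.0 μL of acetone dilution at various concentrations placed on the thoracic tergite by automatic microapplicator. Larvae then returned to standard rearing. Acetone-only control, each treatment three times. Mortality calculated at 48 and 72 h and LC50 derived.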

Mythimna separata [4] = test: Stomach toxicity in fourth-instar Mythimna separata (Oriental armyworm) larvae in compound treated corn leaves assessed as mortality at 10 mg/kg measured after 4 days; conditions: 96 h
Culicidae [5] = test: Toxicity against fourth-instar larvae of Culex pipiens pallens assessed as mortality at 1 mg/kg measured after 7 to 10 days
Method in brief: (§2)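 For each concentration, 1 mL of dilution was added to 99 mL water and 20 fourth-instar larvae introduced. Percentage mortality assessed 7–10 days after treatment.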

Ostrinia nubilalis = test: Stomach toxicity in Ostrinia nubilalis (European corn borer) in compound treated corn leaves assessed as mortality measured after 4 days by leaf-dip method; conditions: for LC50: Ostrinia nubilalis, 96 h
Method in brief: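 Corn leaf disks (about 5 cm) dipped 3–5 s in test solution, air-dried, and placed singly in 7 cm glass vessels. Each disk given 10 third-instar larvae. Acetone-treated leaves as control, four replicates. Percentage mortality at 4 days; LC50 and LC95 derived.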

Plutella xylostella [6] = test: Contact toxicity in fourth-instar Plutella xylostella (diamondback moth) larva assessed as mortality measured after 72 hr by insect-dip method
Method in brief: (§3)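 Fourth-instar larvae immersed for 5 min in acetone solutions diluted with water, five concentrations. Larvae then held at 25 ± 1 °C under standard rearing. Usually 30 insects per dose, each treatment in triplicate, water-only control. Mortality read at 48 and 72 h and LC50 derived.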

Spodoptera exigua [7] = test: Stomach toxicity in Spodoptera exigua in compound treated cabbage leaves assessed as mortality measured after 3 days by leaf-dip method; conditions: 72 h
Method in brief: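 Cabbage leaf disks (5 cm × 3 cm) dipped 3 s in test solution, air-dried, and placed singly in 80 cm³ boxes. Each disk given five third-instar larvae. Water- and acetone-treated leaves as controls, each treatment three times. Percentage mortality read at 3 days.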

Culicidae [8] = test: Toxicity against fourth-instar larvae of Culex pipiens pallens assessed as mortality at 0.5 mg/kg measured after 7 to 10 days; method in brief: as §2
Helicoverpa armigera [9] = test: Stomach toxicity in Helicoverpa armigera in compound treated corn leaves assessed as mortality at 1000 mg/L measured after 4 days by leaf-dip method
Method in brief: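 Corn leaves dipped in acetone solution at 1000 mg L⁻¹ and air-dried. Each treated disk placed singly in a 24-hole box and given 10 third-instar larvae. Percentage mortality scored after 4 days.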

Mythimna separata [10] = test: Stomach toxicity in fourth-instar Mythimna separata (Oriental armyworm) larvae in compound treated corn leaves assessed as mortality at 50 mg/kg measured after 4 days; conditions: 96 h
Spodoptera exigua [11] = test: Contact toxicity in fourth-instar Spodoptera exigua assessed as mortality by topical application measured after 48 hr; conditions: read-out: LD50 (the source's name); method in brief: as §1
Mythimna separata [12] = test: Stomach toxicity in fourth-instar Mythimna separata(Oriental armyworm) larvae in compound treated corn leaves assessed as mortality at 200 mg/kg measured after 4 days; conditions: 96 h
Helicoverpa armigera [13] = test: Contact toxicity in Helicoverpa armigera assessed as mortality at 1000 mg/L by topical application measured after 4 days […]
Method in brief: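 Third-instar larvae; compounds in acetone at 1000 mg L⁻¹, 0.5 μL applied to the thoracic tergite by microapplicator. Larvae then returned to standard rearing conditions. Percentage mortality scored 4 days after treatment.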

Culicidae [14] = test: Toxicity against fourth-instar larvae of Culex pipiens pallens assessed as mortality at 2 mg/kg measured after 7 to 10 days; method in brief: as §2
Mythimna separata [15] = test: Stomach toxicity in fourth-instar Mythimna separata (Oriental armyworm) larvae in compound treated corn leaves assessed as mortality at 100 mg/kg measured after 4 days; conditions: 96 h
Plutella xylostella [16] = test: Contact toxicity in fourth-instar Plutella xylostella (diamondback moth) larva assessed as mortality measured after 48 hr by insect-dip method; method in brief: as §3
Mythimna separata [17] = test: Stomach toxicity in fourth-instar Mythimna separata (Oriental armyworm) larvae in compound treated corn leaves assessed as mortality at 5 mg/kg measured after 4 days; conditions: 96 h

Compound | mortality at 2.5 mg/kg (Mythimna separata [1]) | mortality at 25 mg/kg (Mythimna separata [2]) | LC50 (Spodoptera exigua [3]) | mortality at 10 mg/kg (Mythimna separata [4]) | mortality at 1 mg/kg (Culicidae [5]) | LC95 (Ostrinia nubilalis) | LC50 (Ostrinia nubilalis) | LC50 (Plutella xylostella [6]) | LC50 (Spodoptera exigua [7]) | mortality at 0.5 mg/kg (Culicidae [8]) | Activity (Helicoverpa armigera [9]) | mortality at 50 mg/kg (Mythimna separata [10]) | LC50 (Spodoptera exigua [11]) | mortality at 200 mg/kg (Mythimna separata [12]) | Activity (Helicoverpa armigera [13]) | mortality at 2 mg/kg (Culicidae [14]) | mortality at 100 mg/kg (Mythimna separata [15]) | LC50 (Plutella xylostella [16]) | mortality at 5 mg/kg (Mythimna separata [17])
Cc1cc(C)cc(C(=O)N(NC(=O)c2ccc3c(c2C)CC(C)O3)C(C)(C)C)c1 (stereo unspecified) | 20% | 100% | 52.8 µg/mL (≈ 134 µM) | 95% | 10% | 271.89 µg/mL (≈ 689 µM) | 40.5 µg/mL (≈ 103 µM) | 81.4 µg/mL (≈ 206 µM) | 12.7 µg/mL (≈ 32.2 µM) | 10% | 70% | 100% | 190 µg/mL (≈ 482 µM) | 100% | 50% | 80% | 100% | 124 µg/mL (≈ 314 µM) | 80%
Cc1cc(C)cc(C(=O)N(NC(=O)c2ccc3c(c2C)CCCO3)C(C)(C)C)c1 [CHROMAFENOZIDE] | 80% | 100% | 14.9 µg/mL (≈ 37.8 µM) | 100% | 80% | 139.25 µg/mL (≈ 353 µM) | 18.6 µg/mL (≈ 47.2 µM) | 123 µg/mL (≈ 312 µM) | 6.3 µg/mL (≈ 16 µM) | 10% | 65% | 100% | 29.8 µg/mL (≈ 75.5 µM) | 100% | 60% | 100% | 100% | 236 µg/mL (≈ 598 µM) | 100%
Cc1cc(C)cc(C(=O)N(NC(=O)c2ccc3c(c2C)OC(C)C3)C(C)(C)C)c1 (stereo unspecified) [FUXIAN] | 95% | 100% | 12.6 µg/mL (≈ 31.9 µM) | 100% | 100% | 147.78 µg/mL (≈ 375 µM) | 25.6 µg/mL (≈ 64.8 µM) | 304 µg/mL (≈ 772 µM) | 5 µg/mL (≈ 12.7 µM) | 50% | 60% | 100% | 59.6 µg/mL (≈ 151 µM) | 100% | 60% | 100% | 100% | 372 µg/mL (≈ 943 µM) | 100%
Cc1cc(C)cc(C(=O)N(NC(=O)c2ccc3c(c2Cl)CCCO3)C(C)(C)C)c1 [N'-TERT-BUTYL-N'-(3,5-DIMETHYLBENZOYL)-N-5-CHLORO-6-CHROMANECARBOHYDRAZIDE] | – | – | 11.7 µg/mL (≈ 28.2 µM) | – | – | 405.65 µg/mL (≈ 978 µM) | 55.6 µg/mL (≈ 134 µM) | 70.8 µg/mL (≈ 171 µM) | 5.5 µg/mL (≈ 13.3 µM) | – | 80% | – | 17.3 µg/mL (≈ 41.7 µM) | – | 40% | – | – | 113 µg/mL (≈ 273 µM) | –
